From ChEMBL document CHEMBL3621084, “Discovery of 2-Pyridinone Aminals: A Prodrug Strategy to Advance a Second Generation of HIV-1 Integrase Strand Transfer Inhibitors” (J Med Chem, 2015)
Values after ≈ are worked out from the molar mass of the structure shown.

Key:
[1] = Solubility in FaSSiF at pH 6.5 at room temperature incubated for 4 hrs; type: physicochemical
[2] = system: Human immunodeficiency virus 1; experiment: Antiviral activity against HIV1 infected in human MT4 cells expressing GFP incubated for 48 to 72 hrs in absence of 50% normal human serum by multiple round viral replication kinetics assay; type: functional
[3] = Stability in SGF at pH 1.8 at 37 °C incubated for 4 hrs
Canis familiaris [4] = experiment: AUC (0 to infinity) in beagle dog assessed as (1R,2R,5S)-8'-(3-chloro-4-fluorobenzyl)-6'-hydroxy-2'-((S)-2-hydroxypropyl)-9',10'-dihydro-1'H-spiro[bicyclo[3.1.0]hexane-2,3'-imidazo[5,1-a][2,6]naphthyridine]-1',5',7'(2'H,8'H)-trione level at 100 mg/kg, po by LC-MS/MS method; type: ADME, organism-based, Canis lupus familiaris; design: dose 100 mg/kg, time infinity, route oral; conditions: in vivo
Procedure, shortened: (§1)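 Oral rising-dose studies were run in beagle dogs with prodrugs, at doses normalized to account for the promoiety so that they give the actual parent dose administered. The read-out was plasma exposure (AUC) of the parent compound.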

[5] = Stability in FaSSiF at pH 6.5 at 37 °C incubated for 4 hrs
[6] = Protein binding in beagle dog plasma at 2.5 uM incubated for 4 hrs by LC-MS/MS detection based equilibrium dialysis method; type: ADME, cell-free, Canis lupus familiaris; conditions: read-out: PPB (converted)
[7] = Oral bioavailability in beagle dog at 2 mg/kg by LC-MS/MS method; type: ADME, organism-based, Canis lupus familiaris; conditions: beagle, in vivo
[8] = AUC (0 to infinity) in beagle dog at 2 mg/kg, po by LC-MS/MS method; type: ADME, organism-based, Canis lupus familiaris; design: dose 2 mg/kg, route oral, time infinity; conditions: beagle, in vivo
[9] = system: Human immunodeficiency virus 1; experiment: Antiviral activity against HIV1 infected in human MT4 cells expressing GFP incubated for 48 to 72 hrs in presence of 50% normal human serum by multiple round viral replication kinetics assay; type: functional
[10] = system: Human immunodeficiency virus 1; experiment: Resistance index, ratio of IC50 for antiviral activity against HIV1 expressing integrase Y143R mutant to IC50 for antiviral activity against HIV1 expressing wild type integrase; type: functional
Procedure, shortened: (§2)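 Fold shift computed as the inflection point (IP) against mutant HIV-1 divided by the IP against wild-type virus. Both IPs come from a kinetic HIV replication (viral kinetics) potency assay run in 50% normal human serum (NHS).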

[11] = Permeability in MDCK2 cells at 1 uM incubated for 3 hrs by LC-MS/MS method; type: ADME, cell-based, Canis lupus familiaris, MDCK-II; conditions: dog, MDCK; read-out: permeability
[12] = system: Human immunodeficiency virus 1; experiment: Resistance index, ratio of IC50 for antiviral activity against HIV1 expressing integrase E92Q mutant to IC50 for antiviral activity against HIV1 expressing wild type integrase; type: functional; procedure, shortened: as §2
[13] = Plasma clearance in beagle dog at 0.5 mg/kg, iv by LC-MS/MS method; type: ADME, organism-based, Canis lupus familiaris
[14] = Volume of distribution at steady state in beagle dog at 0.5 mg/kg, iv by LC-MS/MS method; type: ADME, organism-based, Canis lupus familiaris; conditions: in vivo, read-out: Vdss
[15] = Solubility in SGF at pH 1.8 at room temperature incubated for 4 hrs; type: physicochemical
[16] = Permeability in LLC-PK1 cells at 1 uM incubated for 3 hrs by LC-MS/MS method; type: ADME, cell-based, Sus scrofa; conditions: pig, read-out: permeability
[17] = Half life in beagle dog at 0.5 mg/kg, iv by LC-MS/MS method; conditions: in vivo
Cytochrome P450 3A4 = Cytochrome P450 3A4 (Homo sapiens, UniProt P08684); experiment: Time dependent inhibition of CYP3A4 (unknown origin); type: ADME
[18] = system: Human immunodeficiency virus 1; experiment: Resistance index, ratio of IC50 for antiviral activity against HIV1 expressing integrase Q148R mutant to IC50 for antiviral activity against HIV1 expressing wild type integrase; type: functional; procedure, shortened: as §2
[19] = Protein binding in human plasma at 2.5 uM incubated for 4 hrs by LC-MS/MS detection based equilibrium dialysis method; type: ADME, cell-free; conditions: read-out: PPB (converted)
Canis familiaris [20] = experiment: AUC (0 to infinity) in beagle dog assessed as (1R,2R,5S)-8'-(3-chloro-4-fluorobenzyl)-6'-hydroxy-2'-((S)-2-hydroxypropyl)-9',10'-dihydro-1'H-spiro[bicyclo[3.1.0]hexane-2,3'-imidazo[5,1-a][2,6]naphthyridine]-1',5',7'(2'H,8'H)-trione level at 2 mg/kg, po by LC-MS/MS method; type: ADME, organism-based, Canis lupus familiaris; design: dose 2 mg/kg, time infinity, route oral; conditions: in vivo; procedure, shortened: as §1
Canis familiaris [21] = experiment: (§3) AUC (0 to infinity) in beagle dog assessed as (1R,2R,5S)-8'-(3-chloro-4-fluorobenzyl)-6'-hydroxy-2'-((S)-2-hydroxypropyl)-9',10'-dihydro-1'H-spiro[bicyclo[3.1.0]hexane-2,3'-imidazo[5,1-a][2,6]naphthyridine]-1',5',7'(2'H,8'H)-trione level at 10 mg/kg, po by LC-MS/MS method; type: ADME, organism-based, Canis lupus familiaris; design: dose 10 mg/kg, time infinity, route oral; conditions: in vivo; procedure, shortened: as §1
[22] = as §3, with “infinity) in portal vein of portal vein-cannulated beagle dog” for “infinity) in beagle dog”; type: ADME, organism-based, Canis lupus familiaris; design: dose 10 mg/kg, route oral, time infinity; conditions: in vivo
Procedure, shortened: (§4)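 Portal vein-cannulated dogs received the prodrugs orally at doses normalized to 10 mg/kg of the parent molecule. Prodrug and parent concentrations were determined in plasma collected from the portal and jugular veins, and AUC was derived for each analyte at each site.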

[23] = AUC (0 to infinity) in jugular vein of portal vein-cannulated beagle dog at 10 mg/kg, po by LC-MS/MS method; type: ADME, organism-based, Canis lupus familiaris; design: dose 10 mg/kg, time infinity, route oral; procedure, shortened: as §4
[24] = AUC (0 to infinity) in portal vein of portal vein-cannulated beagle dog at 10 mg/kg, po by LC-MS/MS method; type: ADME, organism-based, Canis lupus familiaris; design: dose 10 mg/kg, time infinity, route oral; procedure, shortened: as §4
[25] = AUC (0 to infinity) in jugular vein of portal vein-cannulated beagle dog assessed as (1R,2R,5S)-8'-(3-chloro-4-fluorobenzyl)-6'-hydroxy-2'-((S)-2-hydroxypropyl)-9',10'-dihydro-1'H-spiro[bicyclo[3.1.0]hexane-2,3'-imidazo[5,1-a][2,6]naphthyridine]-1',5',7'(2'H,8'H)-trione level at 10 mg/kg, po by LC-MS/MS method; type: ADME, organism-based, Canis lupus familiaris; design: dose 10 mg/kg, route oral, time infinity; conditions: in vivo; procedure, shortened: as §4

Cytochrome P450 3A4, sequence (P08684 whole entry): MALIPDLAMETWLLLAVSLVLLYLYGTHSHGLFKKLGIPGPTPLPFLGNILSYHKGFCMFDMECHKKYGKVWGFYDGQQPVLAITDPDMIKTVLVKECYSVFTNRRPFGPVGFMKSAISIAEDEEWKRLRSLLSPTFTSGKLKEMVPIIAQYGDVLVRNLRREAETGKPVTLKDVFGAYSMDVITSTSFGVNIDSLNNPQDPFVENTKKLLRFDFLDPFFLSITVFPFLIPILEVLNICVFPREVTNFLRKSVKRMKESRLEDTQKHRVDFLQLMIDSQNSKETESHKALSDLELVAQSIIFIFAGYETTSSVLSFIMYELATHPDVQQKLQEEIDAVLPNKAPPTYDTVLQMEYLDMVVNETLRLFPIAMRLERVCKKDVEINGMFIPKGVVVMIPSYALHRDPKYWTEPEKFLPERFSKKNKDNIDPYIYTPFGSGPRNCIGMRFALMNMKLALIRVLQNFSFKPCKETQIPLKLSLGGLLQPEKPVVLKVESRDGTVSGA

solubility at 4 h [1] [µg/mL] | remaining at 4 h [3] [%] | remaining at 4 h [5] [%] | AUC(0-inf) [8] [µM·h] | Structure (SMILES) | IP [2] [nM] | Papp at 3 h, 1 µM [11] [×10⁻⁶ cm/s] | Papp at 3 h, 1 µM [16] [×10⁻⁶ cm/s] | AUC (Canis familiaris [20]) [µM·h] | further results
> 2000 | > 98 | > 98 |  | CC(C)OC(=O)OCOc1c2c(c3n(c1=O)[C@@]1(CC[C@H]4C[C@H]41)N(C[C@H](C)OP(=O)(O)O)C3=O)CCN(Cc1ccc(F)c(Cl)c1)C2=O | >4200 |  |  |  | AUC (Canis familiaris [4]): 570 µM·h
> 2000 | 90 | 90 | 6.8 | C[C@@H](CN1C(=O)c2c3c(c(O)c(=O)n2[C@@]12CC[C@H]1C[C@H]12)C(=O)N(Cc1ccc(F)c(Cl)c1)CC3)OC(=O)[C@@H](N)CCCCN | 40 |  |  |  | 
2300 (≈ 3950 µM) | > 98 | > 98 | 6.8 | C[C@@H](CN1C(=O)c2c3c(c(O)c(=O)n2[C@@]12CC[C@H]1C[C@H]12)C(=O)N(Cc1ccc(F)c(Cl)c1)CC3)OP(=O)(O)O | 1580 |  |  |  | 
250 (≈ 404 µM) | > 98 | > 98 |  | CC(C)OC(=O)OCOc1c2c(c3n(c1=O)[C@@]1(CC[C@H]4C[C@H]41)N(C[C@H](C)O)C3=O)CCN(Cc1ccc(F)c(Cl)c1)C2=O | 178 | 23.5 | 26.7 | 23 | AUC (Canis familiaris [21]): 128 µM·h; AUC [22]: 23.9 µM·h; AUC(0-inf) [23]: 0.034 µM·h; AUC(0-inf) [24]: 1.12 µM·h; AUC [25]: 33.9 µM·h

Structure (SMILES) | solubility at 4 h [1] [µg/mL] | remaining at 4 h [3] [%] | remaining at 4 h [5] [%] | AUC(0-inf) [8] [µM·h] | IP [2] [nM] | Papp at 3 h, 1 µM [11] [×10⁻⁶ cm/s] | Papp at 3 h, 1 µM [16] [×10⁻⁶ cm/s] | AUC (Canis familiaris [20]) [µM·h] | further results
C[C@H](O)CN1C(=O)c2c3c(c(O)c(=O)n2[C@@]12CC[C@H]1C[C@H]12)C(=O)N(Cc1ccc(F)c(Cl)c1)CC3 | 58 (≈ 116 µM) |  |  | 10.5 | 2 | 22.9 | 14.8 | 11 | fraction unbound at 4 h, 2.5 µM [6]: 0.012; bioavailability [7]: 42%; IP [9]: 67 nM; Ratio IC50 [10]: 1; Ratio IC50 [12]: 1.5; clearance [13]: 3 mL/min/kg; Vd [14]: 0.6 L/kg; solubility at 4 h [15]: 30 µg/mL (≈ 59.8 µM); half-life [17]: 5.9 h; TDI (Cytochrome P450 3A4): Not Active; Ratio IC50 [18]: 1.5; fraction unbound at 4 h, 2.5 µM [19]: 0.025
